Experimental data as given in ChEMBL document CHEMBL2029303, “Syntheses and biological studies of novel spiropiperazinyl oxazolidinone antibacterial agents using a spirocyclic diene derived acylnitroso Diels-Alder reaction” (Bioorg Med Chem, 2012).
Converted amounts (≈) assume the structure as drawn. The source made the active and inactive calls. No cut-off for these calls is given here.

Experiments:
[1] = test system: Mycobacterium tuberculosis; assay: Antimycobacterial activity against Mycobacterium tuberculosis H37Rv grown in iron-deficient glycerol-alanine-salts media; type: functional
[2] = test system: Mycobacterium tuberculosis; assay: Antimycobacterial activity against Mycobacterium tuberculosis H37Rv grown in glycerol-alanine-salts media; type: functional
Mycolicibacterium vaccae [3] = assay: Antimycobacterial activity against Mycobacterium vaccae IMET 10670 assessed as partial clear inhibition zone at 50 uL of 2 mM solution of compound in 1:9 DMSO/MeOH after 24 hrs by agar diffusion method; type: functional
Outline: (§1)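 Agar diffusion assay against representative Gram-positive and Gram-negative bacteria and Mycobacterium vaccae; the read-out is the diameter of the inhibition zone around the applied compound, measured in mm.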

Escherichia coli = assay: Antibacterial activity against Escherichia coli SG 458 at 50 uL of 2 mM solution of compound in 1:9 DMSO/MeOH after 24 hrs by agar diffusion method; type: functional; outline: as §1
Staphylococcus aureus [4] = assay: Antibacterial activity against methicillin-resistant Staphylococcus aureus 134/93 at 50 uL of 2 mM solution of compound in 1:9 DMSO/MeOH after 24 hrs by agar diffusion method; type: functional
Outline: (§2)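 Agar diffusion screen; read-out is the diameter of the inhibition zone, in mm.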

Bacillus subtilis [5] = assay: Antibacterial activity against Bacillus subtilis ATCC 6633 assessed as clear inhibition zone at 50 uL of 2 mM solution of compound in 1:9 DMSO/MeOH after 24 hrs by agar diffusion method; type: functional; outline: as §1
Pseudomonas aeruginosa [6] = assay: Antibacterial activity against Pseudomonas aeruginosa SG 137 at 50 uL of 2 mM solution of compound in 1:9 DMSO/MeOH after 24 hrs by agar diffusion method; type: functional; outline: as §1
Bacillus subtilis [7] = assay: Antibacterial activity against Bacillus subtilis ATCC 6633 at 50 uL of 2 mM solution of compound in 1:9 DMSO/MeOH after 24 hrs by agar diffusion method; type: functional; outline: as §1
Staphylococcus aureus [8] = assay: Antibacterial activity against Staphylococcus aureus SG 511 assessed as partial clear inhibition zone at 50 uL of 2 mM solution of compound in 1:9 DMSO/MeOH after 24 hrs by agar diffusion method; type: functional; outline: as §1
Enterococcus faecalis [9] = assay: Antibacterial activity against vancomycin-resistant Enterococcus faecalis 1528 at 50 uL of 2 mM solution of compound in 1:9 DMSO/MeOH after 24 hrs by agar diffusion method; type: functional; outline: as §2
Pseudomonas aeruginosa [10] = assay: Antibacterial activity against Pseudomonas aeruginosa K799/61 at 50 uL of 2 mM solution of compound in 1:9 DMSO/MeOH after 24 hrs by agar diffusion method; type: functional; outline: as §1
Staphylococcus aureus [11] = assay: Antibacterial activity against methicillin-resistant Staphylococcus aureus 134/93 assessed as clear inhibition zone at 50 uL of 2 mM solution of compound in 1:9 DMSO/MeOH after 24 hrs by agar diffusion method; type: functional; outline: as §2
Enterococcus faecalis [12] = assay: Antibacterial activity against vancomycin-resistant Enterococcus faecalis 1528 assessed as partial clear inhibition zone at 50 uL of 2 mM solution of compound in 1:9 DMSO/MeOH after 24 hrs by agar diffusion method; type: functional; outline: as §2
Staphylococcus aureus [13] = assay: Antibacterial activity against methicillin-resistant Staphylococcus aureus ATCC 700699 in presence of 50% human serum; type: functional
Outline: (§3)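 MIC assay run with 50% mouse or human serum added to gauge protein-binding effect. Fold shift is calculated as the MIC with serum over the MIC without serum.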

Staphylococcus aureus [14] = assay: Ratio of MIC methicillin-resistant Staphylococcus aureus ATCC 700699 in presence of 50% mouse serum to MIC for […]; type: functional; outline: as §3
Staphylococcus aureus [15] = assay: Antibacterial activity against methicillin-sensitive Staphylococcus aureus ATCC 29213; type: functional
Staphylococcus aureus [16] = assay: Antibacterial activity against methicillin-resistant Staphylococcus aureus ATCC 700699 in presence of 50% mouse serum; type: functional; outline: as §3
[17] = Cytotoxicity against human HepG2 cells; type: cell-based
Bacillus subtilis [18] = assay: Antibacterial activity against Bacillus subtilis ATCC 6633 assessed as partial clear inhibition zone at 50 uL of 2 mM solution of compound in 1:9 DMSO/MeOH after 24 hrs by agar diffusion method; type: functional; outline: as §1
Staphylococcus aureus [19] = assay: Ratio of MIC methicillin-resistant Staphylococcus aureus ATCC 700699 in presence of 50% human serum to MIC for […]; type: functional; outline: as §3
Staphylococcus aureus [20] = assay: Antibacterial activity against Staphylococcus aureus SG 511 at 50 uL of 2 mM solution of compound in 1:9 DMSO/MeOH after 24 hrs by agar diffusion method; type: functional; outline: as §1
Staphylococcus aureus [21] = assay: Antibacterial activity against methicillin-resistant Staphylococcus aureus ATCC 700699; type: functional
Mycolicibacterium vaccae [22] = assay: Antimycobacterial activity against Mycobacterium vaccae IMET 10670 at 50 uL of 2 mM solution of compound in 1:9 DMSO/MeOH after 24 hrs by agar diffusion method; type: functional; outline: as §1
Enterococcus faecalis [23] = assay: Antibacterial activity against vancomycin-resistant Enterococcus faecalis 1528 assessed as unclear inhibition zone at 50 uL of 2 mM solution of compound in 1:9 DMSO/MeOH after 24 hrs by agar diffusion method; type: functional; outline: as §2
Staphylococcus aureus [24] = assay: Antibacterial activity against Staphylococcus aureus SG 511 assessed as clear inhibition zone at 50 uL of 2 mM solution of compound in 1:9 DMSO/MeOH after 24 hrs by agar diffusion method; type: functional; outline: as §1
Mycolicibacterium vaccae [25] = assay: Antimycobacterial activity against Mycobacterium vaccae IMET 10670 assessed as unclear inhibition zone at 50 uL of 2 mM solution of compound in 1:9 DMSO/MeOH after 24 hrs by agar diffusion method; type: functional; outline: as §1
Pseudomonas aeruginosa [26] = assay: Antibacterial activity against Pseudomonas aeruginosa K799/61 assessed as clear inhibition zone at 50 uL of 2 mM solution of compound in 1:9 DMSO/MeOH after 24 hrs by agar diffusion method; type: functional, organism-based; outline: as §1

| SMILES | MIC [1] | MIC [2] | diameter of the inhibition zone (DIZ) (Mycolicibacterium vaccae [3]) | diameter of the inhibition zone (DIZ) (Escherichia coli) | diameter of the inhibition zone (DIZ) (Staphylococcus aureus [4]) | diameter of the inhibition zone (DIZ) (Bacillus subtilis [5]) | diameter of the inhibition zone (DIZ) (Pseudomonas aeruginosa [6]) | diameter of the inhibition zone (DIZ) (Bacillus subtilis [7]) | diameter of the inhibition zone (DIZ) (Enterococcus faecalis [9]) | diameter of the inhibition zone (DIZ) (Pseudomonas aeruginosa [10]) | diameter of the inhibition zone (DIZ) (Staphylococcus aureus [20]) | other results |
| --- | --- | --- | --- | --- | --- | --- | --- | --- | --- | --- | --- | --- |
| CC(C)(C)OC(=O)N1OC2CCC1C21CCN(c2ccc(N3C[C@H](COS(C)(=O)=O)OC3=O)cc2F)CC1 (stereo partly drawn) | 67.4 µM | 118 µM |  |  |  |  |  |  |  |  |  |  |
| CC(C)(C)OC(=O)N1OC2CCC1C21CCN(c2ccc([N+](=O)[O-])cc2F)CC1 (stereo not drawn) | > 128 µM | > 128 µM |  |  |  |  |  |  |  |  |  |  |
| CC(C)(C)OC(=O)N1OC2CCC1C21CCN(c2ccc(NC(=O)OCc3ccccc3)cc2F)CC1 (stereo not drawn) | > 128 µM | > 128 µM |  |  |  |  |  |  |  |  |  |  |
| CC(=O)NC[C@H]1CN(c2ccc(N3CCOCC3)c(F)c2)C(=O)O1 [LINEZOLID] | 0.4 µM |  |  |  |  |  |  |  |  |  |  |  |
| CC(=O)NC[C@H]1CN(c2ccc(N3CCC4(CC3)C(O)CCC4NC(=O)OC(C)(C)C)c(F)c2)C(=O)O1 (stereo partly drawn) | > 128 µM | > 128 µM | 13 mm | 0 mm | 14 mm | 19 mm | 0 mm | 14 mm | 15 mm | 0 mm |  | diameter of the inhibition zone (DIZ) (Staphylococcus aureus [8]): 16 mm; diameter of the inhibition zone (DIZ) (Staphylococcus aureus [11]): 18 mm; diameter of the inhibition zone (DIZ) (Enterococcus faecalis [12]): 18 mm |
| CCCC(=O)OC[C@H]1CN(c2ccc(N3CCC4(CC3)C3CCC4N(C(=O)OC(C)(C)C)O3)c(F)c2)C(=O)O1 (stereo partly drawn) | 29.2 µM | 19.2 µM |  |  |  |  |  |  |  |  |  |  |
| CC(C)(C)OC(=O)N1OC2CCC1C21CCN(c2ccc(N)cc2F)CC1 (stereo not drawn) | > 128 µM | > 128 µM |  |  |  |  |  |  |  |  |  |  |
| CC(C)(C)OC(=O)N1OC2CCC1C21CCN(c2ccc(N3C[C@H](CO)OC3=O)cc2F)CC1 (stereo partly drawn) | > 128 µM | 97 µM | 30 mm | 0 mm | 24 mm | 28 mm | 0 mm | 23.5 mm | 22 mm | 0 mm | 22 mm | MIC (Staphylococcus aureus [13]): > 34 µg/mL; Ratio (Staphylococcus aureus [14]): >2; MIC (Staphylococcus aureus [15]): > 64 µg/mL; MIC (Staphylococcus aureus [16]): > 64 µg/mL; CC50 [17]: > 100 µM; diameter of the inhibition zone (DIZ) (Bacillus subtilis [18]): 30 mm; Ratio (Staphylococcus aureus [19]): >2; MIC (Staphylococcus aureus [21]): 32 µg/mL (≈ 67 µM) |
| CC(=O)NC[C@H]1CN(c2ccc(N3CCC4(CC3)C3CCC4N(C(=O)OC(C)(C)C)O3)c(F)c2)C(=O)O1 (stereo partly drawn) | 22 µM | 24.4 µM | 37 mm | 0 mm | 25 mm | 27 mm | 0 mm | 25 mm | 23 mm | 0 mm | 18 mm | diameter of the inhibition zone (DIZ) (Mycolicibacterium vaccae [22]): 24 mm; MIC (Staphylococcus aureus [13]): 62 µg/mL; Ratio (Staphylococcus aureus [14]): 2; MIC (Staphylococcus aureus [15]): 64 µg/mL (≈ 123 µM); MIC (Staphylococcus aureus [16]): 32 µg/mL; CC50 [17]: > 100 µM; diameter of the inhibition zone (DIZ) (Staphylococcus aureus [8]): 22 mm; Ratio (Staphylococcus aureus [19]): 4; MIC (Staphylococcus aureus [21]): 16 µg/mL (≈ 30.9 µM) |
| CC(C)(C)OC(=O)N1OC2CCC1C21CCN(c2ccc(N3C[C@H](CN)OC3=O)cc2F)CC1 (stereo partly drawn) |  |  |  | 10 mm |  |  | 0 mm | 12 mm |  |  | 10 mm | diameter of the inhibition zone (DIZ) (Enterococcus faecalis [23]): 14 mm; diameter of the inhibition zone (DIZ) (Mycolicibacterium vaccae [22]): 18 mm; diameter of the inhibition zone (DIZ) (Staphylococcus aureus [24]): 13 mm; diameter of the inhibition zone (DIZ) (Staphylococcus aureus [11]): 14 mm; diameter of the inhibition zone (DIZ) (Mycolicibacterium vaccae [25]): 25 mm; diameter of the inhibition zone (DIZ) (Pseudomonas aeruginosa [26]): Active |
